Test results as given in ChEMBL document CHEMBL3739318, “Orally Bioavailable Metal Chelators and Radical Scavengers: Multifunctional Antioxidants for the Coadjutant Treatment of Neurodegenerative Diseases” (J Med Chem, 2015).
Active and inactive are the calls of the source. No cut-off for these calls is given here.

Legend:
SH-SY5Y [1] = test: Neuroprotective activity against Fenton reagent-induced ROS generation in human SH-SY5Y cells assessed as increase in GSH level at 1 mM after 2 hrs by DTNB method; type: functional, cell-based
Summary of the method: (§1)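 Cells grown in 60 or 150 mm dishes and exposed 2 h to Fenton reagent (1 mM H2O2 + 1 mM Fe2+) with or without 1 mM compound in 0.16% DMSO. Intracellular glutathione then measured. Mean ± SEM, n = 6. ANOVA.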

[2] = Metal chelating activity assessed as stoichiometric ratio of compound to Zn2+ ion at 0.1 to 0.5 mM of compound and metal ion mixture after 45 mins by spectrophotometric analysis; type: physicochemical; settings: 0.75 h, 500 µM
Summary of the method: (§2)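 Job continuous-variation method at 23 °C. Compound dissolved in acetonitrile, then diluted to 0.1 mM stock in 1 mM acetate pH 6.5. Compound + ion at constant total 0.1–0.5 mM with varied mole fraction. After 45 min equilibration, UV absorbance scanned 210–310 nm. Stoichiometry taken from the intersection of lines. Mean ± SD, n = 3.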

SH-SY5Y [3] = test: Neuroprotective activity against Fenton reagent-induced ROS generation-stimulated cytotoxicity in human SH-SY5Y cells assessed as cell viability at 1 mM after 2 hrs by MTS assay; type: functional, cell-based
Summary of the method: (§3)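 Cells in 96-well format exposed 2 h to Fenton reagent (1 mM H2O2 + 1 mM Fe2+) with or without 1 mM compound in 0.16% DMSO. Viability by MTS assay, normalized to untreated cells without Fenton reagent (100%). Mean ± SEM, n = 4. ANOVA.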

SH-SY5Y [4] = test: Cytotoxicity against human SH-SY5Y cells assessed as reduction in cell viability at 1 mM after 2 hrs by MTS assay; type: cell-based; settings: 1000 µM
Summary of the method: (§4)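 ARPE-19 grown in DMEM + 4% FBS and SH-SY5Y in EMEM/F12 + 10% FBS, at 37 °C, 5% CO2. Plated at 1 × 10^4 cells/well. Exposed 2 h to 1 mM compound (0.16% DMSO) without oxidant. Viability by MTS. Mean ± SEM, n = 4, ANOVA versus blank control.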

[5] = Metal chelating activity assessed as stoichiometric ratio of compound to Cu+ ion at 0.1 to 0.5 mM of compound and metal ion mixture after 45 mins by spectrophotometric analysis; type: physicochemical; settings: 0.75 h, 500 µM; summary of the method: as §2
SH-SY5Y [6] = test: Antioxidant activity in human SH-SY5Y cells assessed as reduction of xanthine oxidase-mediated superoxide generation preincubated for 1 hr followed by xanthine oxidase challenge for 1 hr by MitoSOX staining-based fluorescence analysis; type: functional, cell-based
Summary of the method: (§5)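 Cells washed with PBS, then preincubated 1 h at 37 °C in serum-free medium with 1, 10, 100 or 1000 μM compound, or SOD 25 μg/mL as reference. Xanthine oxidase added (25 mU/mL; ~100 μM superoxide) for 1 h more. After a PBS wash, cells stained with MitoSOX Red (5 μM) for 2 h. Fluorescence read at Ex/Em 510/580 nm.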

[7] = Metal chelating activity assessed as stoichiometric ratio of compound to Mg2+ ion at 0.1 to 0.5 mM of compound and metal ion mixture after 45 mins by spectrophotometric analysis; type: physicochemical; settings: 0.75 h, 500 µM; summary of the method: as §2
[8] = Metal chelating activity assessed as stoichiometric ratio of compound to Fe2+ ion at 0.1 to 0.5 mM of compound and metal ion mixture after 45 mins by spectrophotometric analysis; type: physicochemical; settings: 0.75 h, 500 µM; summary of the method: as §2
[9] = Cytotoxicity against human ARPE19 cells assessed as reduction in cell viability at 1 mM after 2 hrs by MTS assay; type: cell-based; settings: arpe-19, 2 h, 1000 µM; summary of the method: as §4
SH-SY5Y [10] = test: Neuroprotective activity against Fenton reagent-induced hydroxy radical-stimulated cytotoxicity in human SH-SY5Y cells assessed as cell survival at 1 to 1000 uM preincubated for 1 hr followed by Fenton reagent challenge for 2 hrs by fluorescence-based LIVE/DEAD viability/cytotoxicity assay; type: functional
Summary of the method: (§6)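 After a PBS wash, cells preincubated 1 h at 37 °C in serum-free medium with 1–1000 μM compound. Fenton reagent (Fe2+/H2O2, 100 μM final) then added for 2 h. Stained 15 min at 37 °C with calcein AM 8 μM and EthD-1 16 μM. Fluorescence read at 494/517 and 528/617 nm. % live cells calculated from blank-corrected single-dye controls; dead-cell control 70% ethanol. Mean ± SEM, n = 6.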

ARPE-19 [11] = test: Neuroprotective activity against Fenton reagent-induced ROS generation in human ARPE19 cells assessed as increase in GSH level at 1 mM after 2 hrs by DTNB method; type: functional, cell-based; summary of the method: as §1
[12] = Metal chelating activity assessed as stoichiometric ratio of compound to Fe3+ ion at 0.1 to 0.5 mM of compound and metal ion mixture after 45 mins by spectrophotometric analysis; type: physicochemical; settings: 0.75 h, 500 µM; summary of the method: as §2
[13] = Metal chelating activity assessed as stoichiometric ratio of compound to Cu2+ ion at 0.1 to 0.5 mM of compound and metal ion mixture after 45 mins by spectrophotometric analysis; type: physicochemical; settings: 0.75 h, 500 µM; summary of the method: as §2
ARPE-19 [14] = test: Neuroprotective activity against Fenton reagent-induced ROS generation-stimulated cytotoxicity in human ARPE19 cells assessed as cell viability at 1 mM after 2 hrs by MTS assay; type: functional, cell-based; summary of the method: as §3
[15] = Metal chelating activity assessed as stoichiometric ratio of compound to Ca2+ ion at 0.1 to 0.5 mM of compound and metal ion mixture after 45 mins by spectrophotometric analysis; type: physicochemical; settings: 0.75 h, 500 µM; summary of the method: as §2
[16] = Drug uptake in lens of C57BL/6 mouse assessed per mg of protein at 80 mg/kg, po administered everyday for 14 days by HPLC-MS analysis; type: ADME, organism-based, Lens of camera-type eye; settings: in vivo, 336 h
Summary of the method: (§7)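 C57BL/6 mice fed chow containing 0.05% compound (~80 mg/kg/day average) for 14 days. Perfused with PBS; brain, lens and neural retina homogenized in ice-cold 10 mM acetate pH 4 with internal standard. Extracted with TCA precipitation and chloroform. Analyzed by reverse-phase C18 HPLC.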

[17] = Drug uptake in neural retina of C57BL/6 mouse assessed per mg of protein at 80 mg/kg, po administered everyday for 14 days by HPLC-MS analysis; type: ADME, organism-based; settings: in vivo, 336 h; summary of the method: as §7
ARPE-19 [18] = test: Neuroprotective activity against Fenton reagent-induced hydroxy radical-stimulated cytotoxicity in human ARPE19 cells assessed as cell survival at 1 to 1000 uM preincubated for 1 hr followed by Fenton reagent challenge for 2 hrs by fluorescence-based LIVE/DEAD viability/cytotoxicity assay; type: functional; summary of the method: as §6
[19] = Metal chelating activity assessed as stoichiometric ratio of compound to Mn2+ ion at 0.1 to 0.5 mM of compound and metal ion mixture after 45 mins by spectrophotometric analysis; type: physicochemical; settings: 0.75 h, 500 µM; summary of the method: as §2
ARPE-19 [20] = test: Antioxidant activity in human ARPE19 cells assessed as reduction of xanthine oxidase-mediated superoxide generation preincubated for 1 hr followed by xanthine oxidase challenge for 1 hr by MitoSOX staining-based fluorescence analysis; type: functional, cell-based; summary of the method: as §5

| Compound | Activity (SH-SY5Y [1]) | Ratio [2] | Activity (SH-SY5Y [3]) | Activity (SH-SY5Y [4]) | Ratio [5] | Activity (SH-SY5Y [6]) | Ratio [7] | Ratio [8] | Activity [9] | Activity (SH-SY5Y [10]) | Activity (ARPE-19 [11]) | Ratio [12] | Ratio [13] | Activity (ARPE-19 [14]) | Ratio [15] | Drug uptake [16] | Drug uptake [17] | Activity (ARPE-19 [18]) | Ratio [19] | Activity (ARPE-19 [20]) |
| --- | --- | --- | --- | --- | --- | --- | --- | --- | --- | --- | --- | --- | --- | --- | --- | --- | --- | --- | --- | --- |
| O=C1CCC(=O)N1c1ncc(O)cn1 | Active | 1.87 | Active | Non-toxic | 2.01 | Dose-dependent effect | 0 | 2.06 | Non-toxic | Dose-dependent effect | Active | 2.01 | 2.28 | Active | 0 | Active | Active | Dose-dependent effect | 2.14 | Dose-dependent effect |
| COc1nc(N2CCCC2)nc(OC)c1O | Active | – | Active | Non-toxic | – | – | – | – | Non-toxic | – | Active | – | – | Active | – | – | – | – | – | – |
| O=C1CCCC(=O)N1c1ncccn1 | Active | 2.17 | Active | Non-toxic | 1.9 | – | 0 | 2.13 | Non-toxic | – | Active | 1.8 | 2.01 | Active | 0 | – | – | – | 1.83 | – |
| c1cnc(N2CCCCC2)nc1 | Active | – | inactive | Non-toxic | – | – | – | – | Non-toxic | – | Active | – | – | inactive | – | – | – | – | – | – |
| c1cnc(N2CCCC2)nc1 | Active | – | inactive | Non-toxic | – | – | – | – | Non-toxic | inactive | Active | – | – | inactive | – | – | – | inactive | – | – |
| COc1nc(N2C(=O)CCCC2=O)nc(OC)c1O | Active | 2.09 | Active | Non-toxic | 1.97 | – | 0 | 1.97 | Non-toxic | – | Active | 1.82 | 1.86 | Active | 0 | Active | Active | – | 2.12 | – |
| O=C1CCCC(=O)N1c1ncc(O)cn1 | Active | 1.99 | Active | Non-toxic | 1.86 | – | 0 | 1.85 | Non-toxic | – | Active | 1.92 | 1.75 | Active | 0 | Active | Active | – | 1.91 | – |
| COc1cc(OC)nc(N2C(=O)CCCC2=O)n1 | Active | 2.06 | Active | Non-toxic | 1.9 | – | 0 | 1.96 | Non-toxic | – | Active | 2.08 | 1.96 | Active | 0 | – | – | – | 1.95 | – |
| COc1cc(OC)nc(N2CCCC2)n1 | Active | – | inactive | Non-toxic | – | – | – | – | Non-toxic | inactive | Active | – | – | inactive | – | – | – | inactive | – | – |
| Oc1cnc(N2CCCC2)nc1 | Active | – | Active | Non-toxic | – | – | – | – | Non-toxic | – | Active | – | – | Active | – | – | – | – | – | – |
| Cc1c(C)c2c(c(C)c1O)CCC(C)(C(=O)O)O2 (stereo not given) [TROLOX] | Active | – | Active | Non-toxic | – | Dose-dependent effect | – | – | Non-toxic | Dose-dependent effect | Active | – | – | Active | – | – | – | Dose-dependent effect | – | Dose-dependent effect |
| COc1cc(OC)nc(N2C(=O)CCC2=O)n1 | Active | 2.07 | Active | Non-toxic | 1.92 | – | 0 | 2.02 | Non-toxic | – | Active | 2.05 | 2.01 | Active | 0 | – | – | – | 2.04 | – |
| Oc1cnc(N2CCCCC2)nc1 | Active | – | Active | Non-toxic | – | – | – | – | Non-toxic | – | Active | – | – | Active | – | – | – | – | – | – |
| COc1nc(N2CCCCC2)nc(OC)c1O | Active | – | Active | Non-toxic | – | – | – | – | Non-toxic | – | Active | – | – | Active | – | – | – | – | – | – |
| O=C1CCC(=O)N1c1ncccn1 | Active | 1.87 | Active | Non-toxic | 2.01 | – | 0 | 2.06 | Non-toxic | – | Active | 2.01 | 2.28 | Active | 0 | – | – | – | 1.98 | – |
| Oc1c(I)cc(Cl)c2cccnc12 [CLIOQUINOL] | Active | – | Active | 20% | – | Dose-dependent effect | – | – | 30% | Dose-dependent effect | Active | – | – | Active | – | – | – | Dose-dependent effect | – | Dose-dependent effect |
| COc1cc(OC)nc(N2CCCCC2)n1 | Active | – | inactive | Non-toxic | – | – | – | – | Non-toxic | – | Active | – | – | inactive | – | – | – | – | – | – |
